The values that follow come from BindingDB's records for doi:10.1016/j.bmc.2008.06.044 (University of Montreal, 2008).

As a reminder, the IC50 is the midpoint of a concentration-inhibition curve.

The nature of experiment [1]: Inhibition of recombinant galectin 1 in human O type red blood cells by hemagglutinination assay.
The nature of experiment [2]: Inhibition of recombinant galectin 3 in human O type red blood cells by hemagglutinination assay.
Experiment [3] addresses Galectin-1 (Homo sapiens, UniProt P09382). Briefly: Inhibition of recombinant galectin 1 in human O type red blood cells by hemagglutinination assay. An outline of the steps:
(§1)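 Human type O erythrocytes were fixed with 3% glutaraldehyde in PBS containing 0.0025% NaN3, then used at 0.0025% final. Galectin at 1 µM was incubated with the RBCs, with or without a range of inhibitor concentrations, at 37 °C for 30 min. RBC aggregation was then scored, in triplicate.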

Experiment [4] addresses Galectin-3 (Homo sapiens, UniProt P17931). Briefly: Inhibition of recombinant galectin 3 in human O type red blood cells by hemagglutinination assay. An outline of the steps: as §1

Bounds are passed on as bounds.

Galectin-3, sequence (P17931 whole entry): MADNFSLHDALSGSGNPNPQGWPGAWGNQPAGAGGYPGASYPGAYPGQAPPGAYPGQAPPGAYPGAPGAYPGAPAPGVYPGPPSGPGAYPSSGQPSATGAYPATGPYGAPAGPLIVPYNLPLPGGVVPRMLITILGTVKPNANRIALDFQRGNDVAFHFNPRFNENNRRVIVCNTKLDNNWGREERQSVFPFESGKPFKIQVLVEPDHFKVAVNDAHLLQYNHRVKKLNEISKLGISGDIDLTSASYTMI
Galectin-1, sequence (P09382 whole entry): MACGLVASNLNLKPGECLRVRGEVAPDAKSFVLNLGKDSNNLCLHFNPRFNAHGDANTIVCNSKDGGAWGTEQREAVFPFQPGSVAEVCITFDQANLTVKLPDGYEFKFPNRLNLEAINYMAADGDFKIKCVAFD

As for `CC(=O)C[C@@H]1O[C@H](CO)[C@H](O)[C@H](O)[C@H]1O` [1-((2S,3R,4R,5R,6R)-3,4,5-trihydroxy-6-(hydroxymethyl)-tetrahydro-2H-pyran-2-yl)propan-2-one], the IC50 is greater than 5 mM in experiment [1] and 5 mM in experiment [2].

Take `C=C(C[C@@H]1O[C@H](CO)[C@H](O)[C@H](O)[C@H]1O)c1cccc([N+](=O)[O-])c1` [(2R,3R,4R,5R,6S)-2-(hydroxymethyl)-6-(2-(3-nitrophenyl)allyl)-tetrahydro-2H-pyran-3,4,5-triol]: the figures for the IC50 in experiment [1] and in experiment [2] were 5 mM and greater than 5 mM, respectively.

Regarding `C=C(C[C@@H]1O[C@H](CO)[C@H](O)[C@H](O)[C@H]1O)c1ccc(OC)cc1` [(2R,3R,4R,5R,6S)-2-(hydroxymethyl)-6-(2-(4-methoxyphenyl)allyl)-tetrahydro-2H-pyran-3,4,5-triol], the IC50 is greater than 5 mM in experiment [1] and 5 mM in experiment [2].

For the molecule `C/C=C/[C@@H]1O[C@H](CO)[C@H](O)[C@H](O)[C@H]1O` [(2R,3R,4R,5R,6S,E)-2-(hydroxymethyl)-6-(prop-1-enyl)-tetrahydro-2H-pyran-3,4,5-triol], the IC50 in experiment [1] and in experiment [2] was greater than 5 mM throughout.

In the case of `OC[C@@H]1O[C@H](n2cc(CS[C@@H]3O[C@H](CO)[C@H](O)[C@H](O)[C@H]3O)nn2)[C@@H](O)[C@H](O)[C@@H]1O` [(2R,3R,4S,5R,6S)-2-(hydroxymethyl)-6-((1-((2S,3S,4R,5S,6S)-3,4,5-trihydroxy-6-(hydroxymethyl)-tetrahydro-2H-pyran-2-yl)-1H-1,2,3-triazol-4-yl)methylthio)-tetrahydro-2H-pyran-3,4,5-triol], the IC50 is greater than 5 mM in experiment [1] and 2.5 mM in experiment [2].

In the case of `C#CCS[C@@H]1O[C@H](CO)[C@H](O)[C@H](O)[C@H]1O` [(2R,3R,4S,5R,6S)-2-(hydroxymethyl)-6-(prop-2-ynylthio)-tetrahydro-2H-pyran-3,4,5-triol], the IC50 in experiment [1] was greater than 5 mM; in experiment [2], 2.5 mM.

In the case of `OC[C@@H]1O[C@H](SCC#Cc2ccc(C#CCS[C@@H]3O[C@H](CO)[C@H](O)[C@H](O)[C@H]3O)cc2)[C@@H](O)[C@H](O)[C@@H]1O` [(2R,3S,4S,5R,6S)-2-(hydroxymethyl)-6-(3-(4-(3-((2R,3S,4R,5S,6S)-3,4,5-trihydroxy-6-(hydroxymethyl)-tetrahydro-2H-pyran-2-ylthio)prop-1-ynyl)phenyl)prop-2-ynylthio)-tetrahydro-2H-pyran-3,4,5-triol], the values for the IC50 in experiment [1] and in experiment [2] were 2.5 mM and greater than 5 mM, respectively.

Take `OC[C@H]1O[C@@H](C/C=C/c2cccc(/C=C/C[C@@H]3O[C@H](CO)[C@H](O)[C@H](O)[C@H]3O)c2)[C@H](O)[C@@H](O)[C@H]1O` [(2S,3R,4R,5R,6R)-2-((12S,14R,15R,16R,17R,E)-3-((E)-3-((2S,3R,4R,5R,6R)-3,4,5-trihydroxy-6-(hydroxymethyl)-tetrahydro-2H-pyran-2-yl)prop-1-enyl)cinnamyl)-6-(hydroxymethyl)-tetrahydro-2H-pyran-3,4,5-triol]: the IC50 in experiment [1] was 5 mM; in experiment [2], greater than 5 mM.

Regarding `OC[C@H]1O[C@@H](C/C=C/c2ccccc2)[C@H](O)[C@@H](O)[C@H]1O` [(2S,3R,4R,5R,6R)-2-cinnamyl-6-(hydroxymethyl)-tetrahydro-2H-pyran-3,4,5-triol], the IC50 in experiment [1] and in experiment [2] was greater than 5 mM throughout.

With `OC[C@@H]1O[C@H](O[C@@H]2[C@@H](O)[C@H](O)[C@@H](n3cc(CS[C@@H]4O[C@H](CO)[C@H](O)[C@H](O)[C@H]4O)nn3)O[C@H]2CO)[C@@H](O)[C@H](O)[C@@H]1O` [(2S,3R,4S,5R,6R)-2-((1-((2S,3S,4S,5R,6S)-3,4-dihydroxy-6-(hydroxymethyl)-5-((2R,3S,4R,5S,6S)-3,4,5-trihydroxy-6-(hydroxymethyl)-tetrahydro-2H-pyran-2-yloxy)-tetrahydro-2H-pyran-2-yl)-1H-1,2,3-triazol-4-yl)methylthio)-6-(hydroxymethyl)-tetrahydro-2H-pyran-3,4,5-triol], the IC50 is 0.3 mM in experiment [1] and 0.6 mM in experiment [2].

Take `OC[C@@H]1O[C@H](n2cc(CS[C@@H]3O[C@H](CO)[C@@H](O[C@@H]4O[C@H](CO)[C@H](O)[C@H](O)[C@H]4O)[C@H](O)[C@H]3O)nn2)[C@@H](O)[C@H](O)[C@@H]1O` [(2S,3R,4S,5R,6R)-2-((2R,3S,4R,5R,6S)-4,5-dihydroxy-2-(hydroxymethyl)-6-((1-((2S,3S,4R,5S,6S)-3,4,5-trihydroxy-6-(hydroxymethyl)-tetrahydro-2H-pyran-2-yl)-1H-1,2,3-triazol-4-yl)methylthio)-tetrahydro-2H-pyran-3-yloxy)-6-(hydroxymethyl)-tetrahydro-2H-pyran-3,4,5-triol]: the IC50 in experiment [1] turned out to be 0.6 mM; in experiment [2] it was 0.3 mM.

Take `C#CCS[C@@H]1O[C@H](CO)[C@@H](O[C@@H]2O[C@H](CO)[C@H](O)[C@H](O)[C@H]2O)[C@H](O)[C@H]1O` [(2S,3R,4S,5R,6R)-2-((2R,3S,4R,5R,6S)-4,5-dihydroxy-2-(hydroxymethyl)-6-(prop-2-ynylthio)-tetrahydro-2H-pyran-3-yloxy)-6-(hydroxymethyl)-tetrahydro-2H-pyran-3,4,5-triol]: the IC50 in experiment [1] worked out at 0.6 mM; in experiment [2] it was 0.3 mM.

Turning to `OC[C@@H]1O[C@H](O[C@@H]2[C@@H](O)[C@H](O)[C@@H](SCC#CC#CCS[C@@H]3O[C@H](CO)[C@@H](O[C@@H]4O[C@H](CO)[C@H](O)[C@H](O)[C@H]4O)[C@H](O)[C@H]3O)O[C@H]2CO)[C@@H](O)[C@H](O)[C@@H]1O` [(2S,3R,4S,5R,6R)-2-((2R,3S,4R,5R,6S)-6-(6-((2R,3S,4S,5R,6S)-3,4-dihydroxy-6-(hydroxymethyl)-5-((2R,3S,4R,5S,6S)-3,4,5-trihydroxy-6-(hydroxymethyl)-tetrahydro-2H-pyran-2-yloxy)-tetrahydro-2H-pyran-2-ylthio)hexa-2,4-diynylthio)-4,5-dihydroxy-2-(hydroxymethyl)-tetrahydro-2H-pyran-3-yloxy)-6-(hydroxymethyl)-tetrahydro-2H-pyran-3,4,5-triol], the values for the IC50 in experiment [1] and in experiment [2] were 0.3 mM and 0.16 mM, respectively.

As to `OC[C@@H]1O[C@H](O[C@@H]2[C@@H](O)[C@H](O)[C@@H](n3cc(CS[C@@H]4O[C@H](CO)[C@@H](O[C@@H]5O[C@H](CO)[C@H](O)[C@H](O)[C@H]5O)[C@H](O)[C@H]4O)nn3)O[C@H]2CO)[C@@H](O)[C@H](O)[C@@H]1O` [(2S,3R,4S,5R,6R)-2-((2R,3S,4R,5R,6S)-6-((1-((2S,3S,4S,5R,6S)-3,4-dihydroxy-6-(hydroxymethyl)-5-((2R,3S,4R,5S,6S)-3,4,5-trihydroxy-6-(hydroxymethyl)-tetrahydro-2H-pyran-2-yloxy)-tetrahydro-2H-pyran-2-yl)-1H-1,2,3-triazol-4-yl)methylthio)-4,5-dihydroxy-2-(hydroxymethyl)-tetrahydro-2H-pyran-3-yloxy)-6-(hydroxymethyl)-tetrahydro-2H-pyran-3,4,5-triol], the IC50 in experiment [1] was found to be 0.3 mM; in experiment [2] it was 0.16 mM.

On to `COC(=O)/C=C/C[C@@H]1O[C@H](CO)[C@H](O)[C@H](O)[C@H]1O` [(E)-Methyl 4-(beta-D-galactopyranosyl)-but-2-enoate], for which the IC50 in experiment [1] and in experiment [2] was 5 mM in each case.

With `OC[C@@H]1O[C@H](SCC#CC#CCS[C@@H]2O[C@H](CO)[C@H](O)[C@H](O)[C@H]2O)[C@@H](O)[C@@H](O)[C@@H]1O` [Dimeric galactoside], the results for the IC50 in experiment [1] and in experiment [2] were 5 mM and greater than 5 mM, respectively.

As to `OC[C@H]1O[C@H](O)[C@H](O)[C@@H](O)[C@H]1O` [GALACTOSE], the IC50 in experiment [3] and in experiment [4] was 50 mM in each case.
